Measurements as given in ChEMBL document CHEMBL1143838, “Candida albicans and Candida dubliniensis respond differently to echinocandin antifungal agents in vitro” (2007).
Activity calls are given as the source filed them. *1 amine or outer side, *2 acyl side, *3 side chain or, on linkers, in order; H or OH if unused. Where a SMILES comes first, the peptide text is derived from it. Bridges are numbered along the chain shown (N, C = ends). [ ]: non-standard residue; d: D form. The star is where a group is joined. pTerphenylCO(4''-OnC5H11) = CCCCCOc1ccc(-c2ccc(-c3ccc(C(=O)*)cc3)cc2)cc1; Orn(4R-OH,5R-OH) = O=C([C@H](C[C@@H](O)[C@@H](O)N[*:3])N[*:1])[*:2]; hTyr(3S-OH,4S-OH) = N[C@H](C(=O)O)[C@H](O)[C@@H](O)c1ccc(O)cc1; Pro(3S-OH,4S-Me) = C[C@H]1CN[C@H](C(=O)O)[C@H]1O; Hyp = O=C(O)[C@@H]1C[C@@H](O)CN1

Tests used:
[1] = tested on: Candida dubliniensis; experiment: Antifungal activity against Candida dubliniensis SCSBB417709 after 24 hrs by CLSI M27-A test; format: functional
How it was run: (§1)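 Broth microdilution with echinocandins as aqueous doubling dilutions. Yeasts were grown overnight at 30°C in NGY and seeded at 10^3 yeasts/ml initial concentration in MOPS-buffered RPMI 1640, then incubated at 35°C for 24 h. The MIC was read visually as the lowest concentration giving a marked decrease in visible growth; paradoxical or trailing growth was noted.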

[2] = tested on: Candida albicans; experiment: Antifungal activity against Candida albicans JIMS101103 after 24 hrs by CLSI M27-A test; format: functional, organism-based
How it was run: (§2)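 CLSI M27-A broth microdilution with aqueous doubling dilutions of drug. Inoculum grown overnight at 30°C in NGY medium, then added to MOPS-buffered RPMI 1640 at an initial 10^3 yeasts/ml. Incubated 35°C for 24 h. MIC read visually as the lowest concentration giving a marked decrease in visible growth; paradoxical or trailing growth noted.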

[3] = tested on: Candida dubliniensis; experiment: Antifungal activity against Candida dubliniensis 910Aa after 24 hrs by CLSI M27-A test; format: functional; how it was run: as §2
[4] = tested on: Pichia kudriavzevii; experiment: Antifungal activity against Candida krusei ATCC 6258 after 24 hrs by CLSI M27-A test; format: functional; settings: ATCC 6258, 24 h
How it was run: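 Broth microdilution per CLSI M27-A. Drugs were prepared as aqueous doubling dilutions. Inoculum was grown overnight at 30°C in neopeptone-yeast extract-glucose medium, then added to MOPS-buffered RPMI 1640 at an initial 10^3 yeasts/ml. Plates were incubated at 35°C for 24 h. MIC was read visually as the lowest concentration giving a marked decrease in visible growth.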

[5] = tested on: Candida albicans; experiment: Antifungal activity against Candida albicans JIMS132203 after 24 hrs by EUCAST test; format: functional
How it was run: (§3)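 EUCAST broth microdilution with aqueous doubling dilutions of drug. Inoculum grown overnight at 30°C in NGY, then added to MOPS-buffered RPMI 1640 with 2% glucose at an initial 10^5 yeasts/ml. Incubated 35°C for 24 h. MICs taken from triplicate spectrophotometric dose-response data as 50% and 80% growth-reduction endpoints.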

[6] = tested on: Candida dubliniensis; experiment: Antifungal activity against Candida dubliniensis J930936 after 24 hrs by EUCAST test; format: functional
How it was run: (§4)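 Yeasts were grown overnight at 30°C in NGY, then inoculated at 10^5 yeasts/ml initial concentration into MOPS-buffered RPMI 1640 with 2% glucose containing aqueous doubling dilutions of drug. Plates were held at 35°C for 24 h. MICs came from triplicate spectrophotometric dose-response data at 50% and 80% growth-reduction endpoints. Trailing meant a >100-fold gap between these endpoints; paradoxical meant regrowth ≥5% above the curve minimum.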

[7] = tested on: Candida dubliniensis; experiment: Antifungal activity against Candida dubliniensis J931021 after 24 hrs by EUCAST test; format: functional; how it was run: as §4
[8] = tested on: Candida albicans; experiment: Antifungal activity against Candida albicans Y109 after 24 hrs by EUCAST test; format: functional; how it was run: as §3
[9] = tested on: Candida albicans; experiment: Antifungal activity against Candida albicans SC5314 after 24 hrs by EUCAST test; format: functional; settings: SC5314, 24 h; how it was run: as §3
[10] = tested on: Candida dubliniensis; experiment: Antifungal activity against Candida dubliniensis B71507 after 24 hrs by CLSI M27-A test; format: functional; how it was run: as §1
[11] = tested on: Candida dubliniensis; experiment: Antifungal activity against Candida dubliniensis SCS17154969-1 after 24 hrs by CLSI M27-A test; format: functional; how it was run: as §1
[12] = tested on: Candida albicans; experiment: Antifungal activity against Candida albicans T26 after 24 hrs by EUCAST test; format: functional; how it was run: as §3
[13] = tested on: Candida dubliniensis; experiment: Antifungal activity against Candida dubliniensis ANSA 23a after 24 hrs by CLSI M27-A test; format: functional, organism-based; how it was run: as §1
[14] = tested on: Candida dubliniensis; experiment: Antifungal activity against Candida dubliniensis SCS17154969-2 after 24 hrs by CLSI M27-A test; format: functional; how it was run: as §1
[15] = tested on: Candida dubliniensis; experiment: Antifungal activity against Candida dubliniensis IK after 24 hrs by EUCAST test; format: functional; how it was run: as §4
[16] = tested on: Candida albicans; experiment: Antifungal activity against Candida albicans NR3 after 24 hrs by EUCAST test; format: functional; how it was run: as §3
[17] = tested on: Candida albicans; experiment: Antifungal activity against Candida albicans HK04M102095 after 24 hrs by EUCAST test; format: functional; how it was run: as §3
[18] = tested on: Candida albicans; experiment: Antifungal activity against Candida albicans NR2 after 24 hrs by CLSI M27-A test; format: functional; how it was run: as §2
[19] = tested on: Candida dubliniensis; experiment: Antifungal activity against Candida dubliniensis Leic875 after 24 hrs by EUCAST test; format: functional; how it was run: as §4
[20] = tested on: Candida albicans; experiment: Antifungal activity against Candida albicans NR2 after 24 hrs by EUCAST test; format: functional; how it was run: as §3
[21] = tested on: Candida dubliniensis; experiment: Antifungal activity against Candida dubliniensis 81/060 after 24 hrs by CLSI M27-A test; format: functional, organism-based; how it was run: as §2
[22] = tested on: Candida albicans; experiment: Antifungal activity against Candida albicans NR4 after 24 hrs by CLSI M27-A test; format: functional; how it was run: as §2
[23] = tested on: Candida dubliniensis; experiment: Antifungal activity against Candida dubliniensis 90/033 after 24 hrs by EUCAST test; format: functional; how it was run: as §3
[24] = tested on: Candida dubliniensis; experiment: Antifungal activity against Candida dubliniensis Leic875 after 24 hrs by CLSI M27-A test; format: functional; how it was run: as §1
[25] = tested on: Candida dubliniensis; experiment: Antifungal activity against Candida dubliniensis J931021 after 24 hrs by CLSI M27-A test; format: functional; how it was run: as §1
[26] = tested on: Candida dubliniensis; experiment: Antifungal activity against Candida dubliniensis 75/043 after 24 hrs by CLSI M27-A test; format: functional; how it was run: as §2
[27] = tested on: Pichia kudriavzevii; experiment: Antifungal activity against Candida krusei ATCC 6258 after 24 hrs by EUCAST test; format: functional; settings: ATCC 6258, 24 h; how it was run: as §4
[28] = tested on: Candida albicans; experiment: Antifungal activity against Candida albicans CAI4RI after 24 hrs by CLSI M27-A test; format: functional; how it was run: as §2
[29] = tested on: Candida dubliniensis; experiment: Antifungal activity against Candida dubliniensis KR after 24 hrs by EUCAST test; format: functional; how it was run: as §4
[30] = tested on: Candida dubliniensis; experiment: Antifungal activity against Candida dubliniensis 81/060 after 24 hrs by EUCAST test; format: functional; how it was run: as §3
[31] = tested on: Candida dubliniensis; experiment: Antifungal activity against Candida dubliniensis B71507 after 24 hrs by EUCAST test; format: functional; how it was run: as §4
[32] = tested on: Candida albicans; experiment: Antifungal activity against Candida albicans T32 after 24 hrs by CLSI M27-A test; format: functional; how it was run: as §2
[33] = tested on: Candida albicans; experiment: Antifungal activity against Candida albicans CAI4RI after 24 hrs by EUCAST test; format: functional; how it was run: as §3
[34] = tested on: Candida dubliniensis; experiment: Antifungal activity against Candida dubliniensis 90/033 after 24 hrs by CLSI M27-A test; format: functional; how it was run: as §2
[35] = tested on: Candida dubliniensis; experiment: Antifungal activity against Candida dubliniensis SCS17154969-2 after 24 hrs by EUCAST test; format: functional; how it was run: as §4
[36] = tested on: Candida albicans; experiment: Antifungal activity against Candida albicans NR4 after 24 hrs by EUCAST test; format: functional; how it was run: as §3
[37] = tested on: Candida dubliniensis; experiment: Antifungal activity against Candida dubliniensis ANSA 23a after 24 hrs by EUCAST test; format: functional; how it was run: as §4

CCCCCOc1ccc(-c2ccc(-c3ccc(C(=O)N[C@H]4C[C@@H](O)[C@@H](O)NC(=O)[C@@H]5[C@@H](O)[C@@H](C)CN5C(=O)[C@H]([C@@H](C)O)NC(=O)[C@H]([C@H](O)[C@@H](O)c5ccc(O)cc5)NC(=O)[C@@H]5C[C@@H](O)CN5C(=O)[C@H]([C@@H](C)O)NC4=O)cc3)cc2)cc1 [ANIDULAFUNGIN] ({pTerphenylCO(4''-OnC5H11)}-[Orn(4R-OH,5R-OH)]T[Hyp][hTyr(3S-OH,4S-OH)]T[Pro(3S-OH,4S-Me)]; lactam 1-C)
1 µg/mL: MIC50 [16]
≤ 0.032 µg/mL: MIC50 [1] | MIC50 [3] | MIC50 [5] | MIC50 [6] | MIC50 [9] | MIC50 [10] | MIC50 [11] | MIC50 [14] | MIC50 [15] | MIC50 [17] | MIC50 [19] | MIC50 [24] | MIC50 [25] | MIC50 [26] | MIC50 [29] | MIC50 [30] | MIC50 [32] | MIC50 [34] | MIC50 [37]
active: Activity [2] | Activity [13] | Activity [21]
16 µg/mL: MIC50 [7]
0.5 µg/mL: MIC50 [12] | MIC50 [18] | MIC50 [28]
0.13 µg/mL: MIC50 [4] | MIC50 [8] | MIC50 [36]
0.063 µg/mL: MIC50 [27] | MIC50 [35]
8 µg/mL: MIC50 [23]
0.25 µg/mL: MIC50 [20] | MIC50 [22] | MIC50 [31] | MIC50 [33]
